Results: ChEMBL document CHEMBL5303300, “EUbOPEN Chemogenomics Library - Multiplex” (2023)
Values joined by “and” are separate entries in the source; they are usually repeats but may differ in a detail not shown here. Equal values may be shown once.

Columns and labels:
Type in all cases: toxicity, cell-based
[1] = test system: HEK-293T; test: Multiplex assay against HEK293T; conditions: human, number of replicates 2
Method in brief: (§1)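 Compound was added to live cells that had been stained at seeding with Hoechst33342, BioTracker Green Microtubule Cytoskeleton Dye, MitoTracker Red and Annexin V Alexa Fluor 680, and imaging followed on a CQ1 microscope at 37°C and 5% CO2. CellPathfinder machine-learning gating divided cells into Hoechst high-intensity objects or normal cells, normal cells into healthy, pyknosed or fragmented nuclei, and pyknosed cells into mitotic or apoptotic. Tubulin, mitochondrial-mass and membrane-permeability phenotypes are per cents of healthy-nucleus cells.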

[2] = test system: Fibroblast; test: Multiplex assay against human fibroblast; conditions: number of replicates 2; method in brief: as §1
[3] = test system: U2OS; test: Multiplex assay against U2OS; conditions: human, number of replicates 2; method in brief: as §1
[4] = 12 h, 1 µM, compound concentration 1 uM
[5] = 12 h, 10 µM, compound concentration 10 uM
[6] = 24 h, 1 µM, compound concentration 1 uM
[7] = 24 h, 10 µM, compound concentration 10 uM
[8] = 48 h, 1 µM, compound concentration 1 uM
[9] = 48 h, 10 µM, compound concentration 10 uM

## CN(C)C/C=C/C(=O)Nc1ccc(C(=O)N2CCCC(Nc3ncc(Cl)c(-c4c[nH]c5ccccc45)n3)C2)cc1 (centres undefined)
[1]; [4]
  Population Apoptotic (%): 55% and 71%
  Population Fragmented Nuclei (%): 6% and 2%
  Population Healthy Nuclei (%): 72% and 69%
  Population Hoechst High Intensity Objects (%): 14% and 16%
  Population Membrane Permeable-Phenotype (%): 3% and 1%
  Population Mitochondria Different-Phenotype (%): 63% and 58%
  Population Mitotic Cells (%): 44% and 28%
  Population Normal (%): 85% and 83%
  Population Pyknosed Nuclei (%): 20% and 28%
  Population Tubulin-Different-Phenotype (%): 83% and 79%
  Total Cell Count: 354 and 300
[1]; [5]
  Population Apoptotic (%): 69% and 84%
  Population Fragmented Nuclei (%): 5% and 11%
  Population Healthy Nuclei (%): 67% and 68%
  Population Hoechst High Intensity Objects (%): 29% and 21%
  Population Membrane Permeable-Phenotype (%): 5% and 2%
  Population Mitochondria Different-Phenotype (%): 63% and 70%
  Population Mitotic Cells (%): 30% and 15%
  Population Normal (%): 70% and 78%
  Population Pyknosed Nuclei (%): 26% and 20%
  Population Tubulin-Different-Phenotype (%): 88% and 85%
  Total Cell Count: 280 and 375
[1]; [6]
  Population Apoptotic (%): 73% and 75%
  Population Fragmented Nuclei (%): 6% and 5%
  Population Healthy Nuclei (%): 75% and 74%
  Population Hoechst High Intensity Objects (%): 17% and 19%
  Population Membrane Permeable-Phenotype (%): 2% and 0%
  Population Mitochondria Different-Phenotype (%): 68% and 60%
  Population Mitotic Cells (%): 26% and 25%
  Population Normal (%): 82% and 80%
  Population Pyknosed Nuclei (%): 17% and 20%
  Population Tubulin-Different-Phenotype (%): 80% and 68%
  Total Cell Count: 318 and 268
[1]; [7]
  Population Apoptotic (%): 89% and 91%
  Population Fragmented Nuclei (%): 7% and 10%
  Population Healthy Nuclei (%): 75% and 71%
  Population Hoechst High Intensity Objects (%): 28% and 25%
  Population Membrane Permeable-Phenotype (%): 5% and 2%
  Population Mitochondria Different-Phenotype (%): 78% and 79%
  Population Mitotic Cells (%): 10% and 8%
  Population Normal (%): 71% and 74%
  Population Pyknosed Nuclei (%): 17%
  Population Tubulin-Different-Phenotype (%): 88% and 86%
  Total Cell Count: 313 and 357
[1]; [8]
  Population Apoptotic (%): 85% and 78%
  Population Fragmented Nuclei (%): 9% and 4%
  Population Healthy Nuclei (%): 75% and 77%
  Population Hoechst High Intensity Objects (%): 22% and 15%
  Population Membrane Permeable-Phenotype (%): 0% and 1%
  Population Mitochondria Different-Phenotype (%): 76% and 69%
  Population Mitotic Cells (%): 14% and 21%
  Population Normal (%): 77% and 84%
  Population Pyknosed Nuclei (%): 15% and 17%
  Population Tubulin-Different-Phenotype (%): 81% and 77%
  Total Cell Count: 284 and 272
[1]; [9]
  Population Apoptotic (%): 75% and 83%
  Population Fragmented Nuclei (%): 8% and 17%
  Population Healthy Nuclei (%): 54%
  Population Hoechst High Intensity Objects (%): 24% and 26%
  Population Membrane Permeable-Phenotype (%): 1% and 5%
  Population Mitochondria Different-Phenotype (%): 75% and 70%
  Population Mitotic Cells (%): 25% and 16%
  Population Normal (%): 75% and 73%
  Population Pyknosed Nuclei (%): 36% and 28%
  Population Tubulin-Different-Phenotype (%): 83% and 82%
  Total Cell Count: 362 and 446
[2]; [4]
  Population Apoptotic (%): 40% and 56%
  Population Fragmented Nuclei (%): 10% and 12%
  Population Healthy Nuclei (%): 68% and 67%
  Population Hoechst High Intensity Objects (%): 0%
  Population Membrane Permeable-Phenotype (%): 3% and 5%
  Population Mitochondria Different-Phenotype (%): 0% and 2%
  Population Mitotic Cells (%): 59% and 43%
  Population Normal (%): 99% and 100%
  Population Pyknosed Nuclei (%): 21% and 20%
  Population Tubulin-Different-Phenotype (%): 11% and 13%
  Total Cell Count: 174 and 157
[2]; [5]
  Population Apoptotic (%): 63% and 53%
  Population Fragmented Nuclei (%): 10% and 20%
  Population Healthy Nuclei (%): 42% and 50%
  Population Hoechst High Intensity Objects (%): 0%
  Population Membrane Permeable-Phenotype (%): 0% and 9%
  Population Mitochondria Different-Phenotype (%): 21% and 24%
  Population Mitotic Cells (%): 36% and 46%
  Population Normal (%): 99%
  Population Pyknosed Nuclei (%): 46% and 29%
  Population Tubulin-Different-Phenotype (%): 78% and 70%
  Total Cell Count: 131 and 175
[2]; [6]
  Population Apoptotic (%): 76% and 71%
  Population Fragmented Nuclei (%): 17% and 12%
  Population Healthy Nuclei (%): 49% and 56%
  Population Hoechst High Intensity Objects (%): 0%
  Population Membrane Permeable-Phenotype (%): 10% and 8%
  Population Mitochondria Different-Phenotype (%): 2% and 1%
  Population Mitotic Cells (%): 23% and 28%
  Population Normal (%): 100%
  Population Pyknosed Nuclei (%): 33% and 31%
  Population Tubulin-Different-Phenotype (%): 18% and 19%
  Total Cell Count: 151 and 166
[2]; [7]
  Population Apoptotic (%): 78% and 64%
  Population Fragmented Nuclei (%): 8% and 14%
  Population Healthy Nuclei (%): 30% and 41%
  Population Hoechst High Intensity Objects (%): 1%
  Population Membrane Permeable-Phenotype (%): 2% and 8%
  Population Mitochondria Different-Phenotype (%): 43% and 36%
  Population Mitotic Cells (%): 21% and 35%
  Population Normal (%): 98%
  Population Pyknosed Nuclei (%): 61% and 43%
  Population Tubulin-Different-Phenotype (%): 72% and 71%
  Total Cell Count: 125 and 173
[2]; [8]
  Population Apoptotic (%): 79% and 85%
  Population Fragmented Nuclei (%): 11% and 14%
  Population Healthy Nuclei (%): 47% and 50%
  Population Hoechst High Intensity Objects (%): 0%
  Population Membrane Permeable-Phenotype (%): 19% and 17%
  Population Mitochondria Different-Phenotype (%): 1% and 5%
  Population Mitotic Cells (%): 20% and 14%
  Population Normal (%): 100% and 99%
  Population Pyknosed Nuclei (%): 41% and 35%
  Population Tubulin-Different-Phenotype (%): 27% and 20%
  Total Cell Count: 161 and 139
[2]; [9]
  Population Apoptotic (%): 92% and 87%
  Population Fragmented Nuclei (%): 11% and 14%
  Population Healthy Nuclei (%): 15% and 21%
  Population Hoechst High Intensity Objects (%): 0%
  Population Mitochondria Different-Phenotype (%): 22% and 28%
  Population Mitotic Cells (%): 7% and 12%
  Population Normal (%): 99%
  Population Pyknosed Nuclei (%): 73% and 63%
  Population Tubulin-Different-Phenotype (%): 83% and 74%
  Total Cell Count: 117 and 161
[3]; [4]
  Population Apoptotic (%): 28% and 47%
  Population Healthy Nuclei (%): 61% and 77%
  Population Hoechst High Intensity Objects (%): 0%
  Population Membrane Permeable-Phenotype (%): 7% and 3%
  Population Mitochondria Different-Phenotype (%): 3%
  Population Mitotic Cells (%): 71% and 52%
  Population Normal (%): 100%
  Population Pyknosed Nuclei (%): 16% and 15%
  Population Tubulin-Different-Phenotype (%): 88% and 93%
[3]; [5]
  Population Apoptotic (%): 66% and 86%
  Population Fragmented Nuclei (%): 20% and 10%
  Population Healthy Nuclei (%): 44% and 40%
  Population Hoechst High Intensity Objects (%): 0%
  Population Membrane Permeable-Phenotype (%): 0% and 22%
  Population Mitotic Cells (%): 33% and 13%
  Population Normal (%): 100% and 99%
  Population Pyknosed Nuclei (%): 36% and 48%
  Population Tubulin-Different-Phenotype (%): 81% and 57%
[3]; [6]
  Population Apoptotic (%): 70% and 76%
  Population Fragmented Nuclei (%): 19% and 8%
  Population Healthy Nuclei (%): 52% and 67%
  Population Hoechst High Intensity Objects (%): 0%
  Population Membrane Permeable-Phenotype (%): 10% and 3%
  Population Mitochondria Different-Phenotype (%): 0% and 1%
  Population Mitotic Cells (%): 30% and 23%
  Population Normal (%): 100%
  Population Pyknosed Nuclei (%): 27% and 23%
  Population Tubulin-Different-Phenotype (%): 89% and 95%
[3]; [7]
  Population Apoptotic (%): 93% and 80%
  Population Fragmented Nuclei (%): 8% and 17%
  Population Hoechst High Intensity Objects (%): 5% and 0%
  Population Membrane Permeable-Phenotype (%): 58% and 22%
  Population Normal (%): 94% and 100%
  Population Pyknosed Nuclei (%): 80% and 43%
  Population Tubulin-Different-Phenotype (%): 76% and 100%
[3]; [8]
  Population Apoptotic (%): 90% and 83%
  Population Fragmented Nuclei (%): 12% and 7%
  Population Healthy Nuclei (%): 74% and 75%
  Population Hoechst High Intensity Objects (%): 0%
  Population Membrane Permeable-Phenotype (%): 3% and 5%
  Population Mitochondria Different-Phenotype (%): 1% and 3%
  Population Mitotic Cells (%): 10% and 16%
  Population Normal (%): 100%
  Population Pyknosed Nuclei (%): 13% and 16%
  Population Tubulin-Different-Phenotype (%): 98% and 97%
[3]; [9]
  Population Apoptotic (%): 92% and 69%
  Population Healthy Nuclei (%): 13% and 20%
  Population Hoechst High Intensity Objects (%): 1% and 0%
  Population Membrane Permeable-Phenotype (%): 91% and 40%
  Population Mitochondria Different-Phenotype (%): 83% and 60%
  Population Normal (%): 98% and 100%
  Population Pyknosed Nuclei (%): 79% and 52%
  Population Tubulin-Different-Phenotype (%): 100%
